# Results taken from ChEMBL document CHEMBL1140145, “Identification of non-nucleoside DNA synthesis inhibitors of vaccinia virus by high-throughput screening” (J Med Chem, 2008).
# Activity calls are given as the source filed them. No cut-off for these calls is given here.
# Key:
# [1] = test system: Vaccinia virus; experiment: Inhibition of Vaccinia virus DNA synthesis in by rapid plate assay; type: functional, organism-based; conditions: Orthopoxvirus vaccinia
# [2] = Cytotoxicity against african green monkey BSC1 cells after 120 hrs WST-1 based assay; type: cell-based, BSC-1; conditions: chlorocebus aethiops, read-out: TC50
# Summary of the method: (§1)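 Uninfected BS-C-1 cells in phenol red-free medium, seeded 5000 (20 h), 1000 (3-day) or 200 (5-day) cells/well, exposed next day to compound in two-fold serial dilutions (top 200 µM; 1% DMSO final) at 37°C. WST-1 added 30 min, A450 read. Triplicates; percent cytotoxicity vs DMSO fitted four-parameter sigmoidal for TC50.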
# [3] = test system: Vaccinia virus; experiment: Antiviral activity against Vaccinia virus WR in BSC1 cells assessed as protection from virus-induced lysis of cell monolayer after 20 hrs; type: functional, organism-based; conditions: Orthopoxvirus vaccinia, BSC-1, 20 h
# [4] = test system: Vaccinia virus; experiment: Antiviral activity against Vaccinia virus WR in BSC1 cells assessed as reduction in plaque formation after 20 hrs; type: functional, organism-based; conditions: Orthopoxvirus vaccinia, BSC-1, 20 h
# [5] = Selectivity index, TC50 for african green monkey BSC1 cells after 20 hrs to EC50 for Vaccinia virus WR in BSC1 cells after 20 hrs by cell protection assay; type: toxicity, cell-based, BSC-1; conditions: read-out: Selectivity Index
# [6] = Cytotoxicity against african green monkey BSC1 cells after 72 hrs WST-1 based assay; type: cell-based, BSC-1; conditions: chlorocebus aethiops, read-out: TC50; summary of the method: as §1
# [7] = test system: Vaccinia virus; experiment: Antiviral activity against Vaccinia virus WR in BSC1 cells assessed as retention of antiviral potency by measuring exogenous double stranded DNA trapping; type: functional, organism-based; conditions: Orthopoxvirus vaccinia, BSC-1
# [8] = Cytotoxicity against african green monkey BSC1 cells after 20 hrs WST-1 based assay; type: cell-based, BSC-1; conditions: chlorocebus aethiops, read-out: TC50; summary of the method: as §1
# [9] = test system: Vaccinia virus; experiment: Antiviral activity against Vaccinia virus WR in BSC1 cells assessed as reduction in plaque formation up to 200 uM after 20 hrs; type: functional, organism-based; conditions: Orthopoxvirus vaccinia, BSC-1
# [10] = test system: Vaccinia virus; experiment: Antiviral activity against Vaccinia virus WR in BSC1 cells assessed as protection from virus-induced lysis of cell monolayer up to 200 uM after 20 hrs; type: functional, organism-based; conditions: Orthopoxvirus vaccinia, BSC-1
# [11] = Cytotoxicity against african green monkey BSC1 cells up to 200 uM after 20 to 120 hrs WST-1 based assay; type: cell-based; conditions: chlorocebus aethiops, bsc-1; summary of the method: as §1
SMILES,IC50 [1],CC50 at 120 h [2],EC50 [3],EC50 [4],selectivity ratio at 20 h [5],CC50 at 72 h [6],Activity [7],CC50 at 20 h [8],Activity [9],Activity [10],Activity [11]
Cc1c(/N=C/c2cc(Br)cc(Br)c2O)cccc1C(=O)O,26 µM,20 µM,100 µM,75 µM,> 2,38 µM,Active,> 200 µM,–,–,–
Cc1ccc2c(Sc3ccc(Cl)cc3)c(C(=O)O)[nH]c2c1,43 µM,120 µM,–,75 µM,> 1.5,174 µM,Active,> 200 µM,–,–,–
BrCc1ccc(-c2noc(-c3ccncc3)n2)cc1,1.3 µM,–,–,–,–,–,–,–,inactive,inactive,Toxic
COc1ccc2nc(NC(=N)N)nc(C)c2c1,7.4 µM,–,–,–,–,–,–,–,inactive,inactive,Toxic
O=C1/C(=C/C2CCCO2)CC/C1=C\C1CCCO1 (configuration not stated),239 µM,50 µM,100 µM,50 µM,> 1,> 100 µM,Active,> 100 µM,–,–,–
CCOC(=O)c1cnc2c(C)c(C)ccc2c1NCCCN(C)C,5 µM,–,–,–,–,–,–,–,inactive,inactive,Toxic
CC(=O)n1c2ccccc2c2nc(C)sc21,111 µM,75 µM,–,100 µM,> 1,> 200 µM,Active,> 200 µM,–,–,–
O=C(O)c1ccc(CS(=O)(=O)c2ccccc2)o1,7.4 µM,–,–,–,–,–,–,–,inactive,inactive,Toxic
O=C(NCCCN1CCCC1)c1cc2c(Cl)nc3ccccc3c2s1,10 µM,–,–,–,–,–,–,–,inactive,inactive,Toxic
CN(C)c1ccc(-c2cccc(-c3ccc(N(C)C)cc3)[o+]2)cc1,3 µM,–,–,–,–,–,–,–,inactive,inactive,Toxic
N=C1/C(=C/c2coc3ccccc3c2=O)C(=O)N=C2SC=NN12,75 µM,50 µM,–,–,> 1,> 200 µM,Active,> 200 µM,–,–,–
N/N=C1\CCCc2c1[nH]c1ccc(C(=O)NN)cc21,–,–,193 µM,100 µM,–,35 µM,inactive,> 200 µM,–,–,–
Cc1csc2c(N3CCN(C(=O)NC(C)(C)C)CC3)ncnc12,12 µM,40 µM,50 µM,15 µM,3.1,–,Active,157 µM,–,–,–
CC[n+]1cc(/C=C2\SC=CN2C)c(C)c2cc(OC)c3ccccc3c21,3.5 µM,–,–,–,–,–,–,–,inactive,inactive,Toxic
CCN1CCN(c2ccc(Nc3ccnc4cc5ccccc5cc34)cc2)CC1,0.5 µM,–,–,–,–,–,–,–,inactive,inactive,Toxic
OC(CN1CCNCC1)Cn1c2ccc(Br)cc2c2cc(Br)ccc21 (configuration not stated),6.3 µM,–,–,–,–,–,–,–,inactive,inactive,Toxic
COc1ccc2c(c1)C=C/C(=C\c1sc3ccccc3[n+]1C)N2C.[Cl-],4 µM,–,–,–,–,–,–,–,inactive,inactive,Toxic

SMILES,IC50 [1],CC50 at 120 h [2],EC50 [3],EC50 [4],selectivity ratio at 20 h [5],CC50 at 72 h [6],Activity [7],CC50 at 20 h [8],Activity [9],Activity [10],Activity [11]
Cc1ccc2oc(-c3ccccc3)c/c(=N\CCO)c2c1,25 µM,12 µM,57 µM,40 µM,> 3.5,–,inactive,> 200 µM,–,–,–
O=C(O)Cn1c2ccc(Cl)cc2c2nc3ccccc3nc21,–,30 µM,100 µM,50 µM,–,13 µM,Active,> 100 µM,–,–,–
CN(C)CC/N=c1\cc(-c2ccccc2)oc2ccc(Cl)cc12,6.7 µM,–,–,–,–,–,–,–,inactive,inactive,Toxic
CC1=CC(C)(C)N=C(Nc2nc(C)c3cc(C)cc(C)c3n2)N1,5.3 µM,–,–,–,–,–,–,–,inactive,inactive,Toxic
CCNc1nc(SCc2ccc(Cl)cc2)nc2sc3c(c12)CCN(C)C3,129 µM,5 µM,45 µM,15 µM,2.6,–,Active,115 µM,–,–,–
Nc1ccn(C[C@@H](CO)OCP(=O)(O)O)c(=O)n1 [CIDOFOVIR],–,300 µM,–,50 µM,> 3.8,> 500 µM,Active,> 500 µM,–,–,–
CN(C)CCc1cc2c(c3c1ccc1ccccc13)OCO2,5.4 µM,–,–,–,–,–,–,–,inactive,inactive,Toxic
CC1CCCC(C)N1CCNc1nc2ccccc2c2nc(-c3ccccc3)nn12 (configuration not stated),7.3 µM,–,–,–,–,–,–,–,inactive,inactive,Toxic
CCN(CC)CCCNc1nc2cc(OC)c(OC)cc2c2nc(-c3ccccc3)nn12,5.9 µM,–,–,–,–,–,–,–,inactive,inactive,Toxic
CCC/N=c1\cc(-c2ccccc2)oc2ccc(C)cc12,–,10 µM,57 µM,25 µM,–,–,inactive,> 200 µM,–,–,–
Cc1cc(NCCN2CCCCC2)c2ccc3ccccc3c2n1,6 µM,–,–,–,–,–,–,–,inactive,inactive,Toxic
CCOC(=O)CCc1c(CC(=O)OCC)c[nH]c1/C=N/O.Cl,3.8 µM,–,–,–,–,–,–,–,inactive,inactive,Toxic
CCN(CC)Cn1nc2c3c(cccc3c1=O)-c1ccccc1-2,25 µM,–,14 µM,25 µM,–,–,inactive,133 µM,–,–,–
Cc1ccc2nc(Cl)c3cc(C(=O)N(CCN(C)C)Cc4ccco4)sc3c2c1,10 µM,–,–,–,–,–,–,–,inactive,inactive,Toxic
O=C(Nc1ccccc1C(=O)O)OCC1c2ccccc2-c2ccccc21,26 µM,20 µM,–,75 µM,> 1.9,40 µM,Active,> 200 µM,–,–,–
CC(C)Nc1ccc(Nc2ccnc3cc4ccccc4cc23)cc1,4.1 µM,–,–,–,–,–,–,–,inactive,inactive,Toxic
